The list is not random: actives were taken first. Their share in the collection is about 12%.
WT yeast gro inh – growth inhibition of WT strain, primary screen, mitochondrial fusion inhibitor project, WT and mutant strains, chemical genetic; inhibition, % at 10 µM; hit rate 2.1% among 190,000; mitochondrial fusion phenotypic screen; in the data active = inhibition above about 58%; tested in S. cerevisiae
Lmaj promast – Leishmania major promastigote growth inhibition, primary screen | Leishmania major promastigotes, resazurin fluorescence viability | inhibition, % at 10 µM | hit rate 9% among 200,000 | AID 1063, 2008; in the data active = inhibition above about 50%;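 also: promastigotes grown with compound for 44 hours at 28 °C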
ABCG2 inh – ABCG2 efflux pump inhibitors, primary screen, multiplex with ABCB1, IgMXP3 cells, flow cytometry | JC-1 efflux | inhibition, % at 6.6 µM | hit rate 0.1% among 190,000;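 active = inhibition above 80%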;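 also: 0% = DMSO and 100% = nicardipine control wells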
Target sequence (Q9UNQ0 whole entry, looked up): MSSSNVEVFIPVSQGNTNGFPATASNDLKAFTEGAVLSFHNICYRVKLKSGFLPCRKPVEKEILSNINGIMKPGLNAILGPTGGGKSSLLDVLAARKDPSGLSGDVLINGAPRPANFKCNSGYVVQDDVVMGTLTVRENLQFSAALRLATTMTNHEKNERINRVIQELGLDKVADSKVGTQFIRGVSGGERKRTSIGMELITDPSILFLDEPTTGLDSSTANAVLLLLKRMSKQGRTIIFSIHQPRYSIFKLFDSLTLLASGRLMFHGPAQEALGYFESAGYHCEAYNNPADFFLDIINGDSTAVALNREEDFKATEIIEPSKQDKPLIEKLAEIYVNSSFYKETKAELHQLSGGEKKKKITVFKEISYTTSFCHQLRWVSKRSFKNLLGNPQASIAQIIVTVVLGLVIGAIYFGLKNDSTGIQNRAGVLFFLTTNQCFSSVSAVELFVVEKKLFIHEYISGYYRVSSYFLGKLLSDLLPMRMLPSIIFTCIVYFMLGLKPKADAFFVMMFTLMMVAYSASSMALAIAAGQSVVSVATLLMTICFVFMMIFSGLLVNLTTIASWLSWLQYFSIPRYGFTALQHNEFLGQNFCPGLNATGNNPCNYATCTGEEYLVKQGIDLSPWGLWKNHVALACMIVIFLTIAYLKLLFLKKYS
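Test system: ABCG2 IgMXP3 and barcoded ABCB1 CCRF-Adr cell mix; Schedule: cells with compound and JC-1, 10 min at 25 °C, rotating, no wash; Technique: flow cytometry of retained JC-1 fluorescence; Measure: % inhibition of efflux relative to nicardipine and DMSO; Controls: nicardipine high and DMSO low controls.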
ABCB1 block – ABCB1 efflux pump inhibitors, primary screen, cell-based, multiplex, flow cytometry, ABCG2 counter-screen; ATP-dependent translocase ABCB1 (Homo sapiens), P08183; hit rate 0.067% among 190,000; CCRF-Adr cells, JC-1 efflux; inhibition, % at 6.6 µM; in the data active = inhibition above about 40%;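 also: 0% = vehicle and 100% = reference inhibitor; higher value means more JC-1 retained so stronger ABCB1 efflux block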
RAM inhibit – inhibitors of the yeast RAM network, primary screen, dse1pr::URA3 reporter, 5-FOA selection | S. cerevisiae dse1pr::URA3 reporter, 5-FOA growth OD615, 2 d; analog-sensitive cbk1-as2 kinase mutant strain | inhibition, % at 50 µM | hit rate 1.8% among 190,000;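 active = inhibition above a set limit, 3 SD over mean compound inhibition, cut at about 8.4% in these data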;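 also: 0% = DMSO-only wells with no growth and 100% = 10 µM 1-NA-PP1 full growth; inhibition rescues growth on 5-FOA so higher OD means more RAM inhibition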
Starred values were filed as active, the others as inactive; nt = no result shown.

SMILES | WT yeast gro inh | Lmaj promast | ABCG2 inh | ABCB1 block | RAM inhibit
CCN1CCCC1CNS(=O)(=O)c1ccc(Cl)c(C(F)(F)F)c1 (configuration not stated) | -7 | 81* | -1 | 0 | 0
COc1ccc(Cl)cc1C(=O)Nn1c(-c2cccs2)nc2ccccc2c1=O | -1 | 61* | -3 | 0 | 5
Brc1cnc(N2CCCCC2)nc1N1CCOCC1 | 59* | -2 | 0 | 0 | 2
O=S(=O)(c1ccc(Cl)cc1)n1nnc2ccccc21 | -21 | -5 | 2 | 0 | 0
CC(=O)N/C(=C\c1ccccc1)C(=O)NCC(=O)O | -8 | -4 | 0 | 0 | 0
COc1cc(S(=O)(=O)Nc2cccc(C)c2)ccc1NC(=O)c1ccncc1 | 5 | 15 | 12 | 0 | 3
Cn1c(=O)c2c(SCc3cccnc3)nc(CC(C)(C)C)nc2n(C)c1=O | 48 | 91* | 20 | 8 | 0
CC(C)(C)NC(=O)c1ccc(COc2ccccc2Br)o1 | 9 | 78* | 0 | 0 | 0
COc1nccnc1NS(=O)(=O)c1ccc(NC(=S)NC(=O)c2ccccc2)cc1 | 13 | -10 | 0 | 0 | 1
CCC(Sc1nc(N)c(NC(=O)c2ccc(OC)cc2)c(=O)[nH]1)C(=O)O (configuration not stated) | -15 | -6 | -1 | 0 | 0
Cc1ccccc1OCCCC(=O)Nc1nncs1 | -18 | 2 | 1 | 0 | 2
CC(C)(C)CC(C)(C)N=C1NS(=O)(=O)c2cc([N+](=O)[O-])ccc21 | 0 | 100* | 17 | 2 | 1
O=S(=O)(Nc1ccccn1)c1cnc(Cl)c(Br)c1 | -16 | -8 | 0 | 0 | 1
CN=C1NN=C(c2cc(C)n(-c3ccc(Cl)cc3)c2C)CS1 | 22 | 4 | 3 | 1 | 1
Clc1ccc(-c2c[n+]3c(n2-c2ccccc2)SCC3)cc1 | 11 | 97* | 8 | 2 | 0
CN(C(=O)c1ccc(=O)n(Cc2ccc(Cl)cc2)c1)c1ccccc1 | 8 | -3 | 8 | 1 | 2
O=C(Nc1ccc(O)cc1)c1ccc2c(c1)C(=O)N(Cc1ccco1)C2=O | -5 | 61* | 15 | 0 | 5
COC(=O)c1ccc(C(C(=O)NC2CCCCC2)N(Cc2ccc(F)cc2)C(=O)Cc2cccs2)cc1 (configuration not stated) | 17 | 56* | 16 | 8 | 3
Cc1ccc(C2C3=C(CC(C)(C)CC3=O)N=C3c4ccccc4C(=O)C32)cc1 (configuration not stated) | -14 | 99* | 7 | nt | 5
COc1ccccc1S(=O)(=O)CC(O)COc1ccc(F)cc1Cl (configuration not stated) | 1 | -11 | 2 | 1 | 0
COc1ccc(C(=O)N2CCN(c3nc4cc(C)ccc4cc3C#N)CC2)c(OC)c1 | 19 | 63* | 5 | 2 | 0
Cc1ccc(-c2cc3ccccc3nc2N2CCOCC2)cc1 | 59* | 15 | 0 | 0 | -1
NC(=O)c1cc(Br)cc2c3c([nH]c12)CCCC3 | 66* | 27 | 7 | -1 | -1
CCn1cc(Cl)c(C(=O)Nc2ccccc2C(N)=O)n1 | 7 | -5 | 4 | 0 | -1
Nc1ccccc1C(=O)N1CCCC1 | 9 | -6 | 2 | 1 | 0
SMILES | WT yeast gro inh | Lmaj promast | ABCG2 inh | ABCB1 block | RAM inhibit
O=C(C[n+]1ccc(CCSc2ccc(F)cc2)cc1)c1ccccc1 | 7 | 6 | 0 | 0 | 0
S=C(NCc1ccco1)Nc1cc(-c2ccccc2)[nH]n1 | 64* | 9 | 9 | -1 | 0
CCOC(=O)c1[nH]n(-c2ccc(Cl)cc2)c(=O)c1C | 2 | 52* | -14 | -1 | 1
O=C(O)c1ccc2c(=O)n3c(nc2c1)/C(=C/c1ccccc1C(F)(F)F)CCCC3 | 4 | -8 | 13 | 0 | 0
COCCNC(=O)CSc1nnc(-c2ccc(C)cc2)c(-c2ccc(C)cc2)n1 | 28 | 90* | 17 | 3 | 0
O=C1C(Cl)=C(NCCCO)C(=O)c2ccccc21 | 33 | 26 | 1 | 0 | 1
O=C(CC(Nc1cccc(Cl)c1Cl)C(=O)OCC(=O)c1cccs1)c1ccccc1 (configuration not stated) | 23 | -5 | 20 | 1 | 9.0*
Clc1ccc(N/N=C/c2cccnc2)cc1 | 59* | 62* | 64 | 0 | -2
CCN1CCN(CC(O)COc2ccc(Cl)cc2)CC1 (configuration not stated) | 14 | 89* | 0 | 0 | 1
CCOC(=O)CSc1nnc2n1C(C)(C)Cc1ccccc1-2 | -6 | -7 | 13 | 1 | 0
CCn1c(SCC(=O)Nc2ccc3c(c2)c2ccccc2n3CC)nnc1-c1ccco1 | -3 | 72* | 0 | 0 | 7
CCCCOC(=O)C(C)Sc1n[nH]c(=O)[nH]c1=O (configuration not stated) | 3 | -5 | 1 | 0 | 1
Cc1ccc(S(=O)(=O)Nc2cc(-c3nn(C)c(=O)c4ccccc34)ccc2N2CCOCC2)cc1 | -5 | 29 | 5 | 8 | 3
O=C(O)CCCNS(=O)(=O)/C=C/c1ccccc1 | 4 | -4 | -1 | -1 | -1
Cn1c(N=Nc2ccccc2)nc2ccccc21 | 86* | 53* | 42 | 1 | -1
COc1ccc(-n2c3c(cc(C(=O)NNc4ccccc4C)c2=O)C(=O)CC(C)(C)C3)cc1 | 7 | 47 | -1 | 0 | 2
COc1cccc(NC(=O)C(=S)NC2CCCCC2)c1 | 59* | -8 | 1 | 0 | 2
CC(CCc1ccccc1)NC(=O)COC(=O)c1ccccc1O (configuration not stated) | -6 | -1 | 4 | 0 | 1
O=C(NCc1ccc(Cl)cc1)c1cnn2ccccc12 | -14 | 9 | 4 | 1 | 1
CCCC(=O)NC(c1ccc(OC)cc1)c1ccc2cccnc2c1O (configuration not stated) | -8 | 100* | 1 | 0 | 1
CCOC(=O)c1cnc(-n2nc(C)cc2C)nc1Nc1ccc(C)cc1 | 46 | 5 | 9 | 2 | 3
CCCCC(=O)Nc1nc(C)c(-c2csc(Nc3cc(OC)ccc3OC)n2)s1 | 19 | 73* | -2 | -1 | 3

Screening data (PubChem)
